This is a sample that favours compounds with a hit; in the whole collection about 1.6% have one here.
MT1-MMP act inh = inhibitors of human MT1-MMP activation; P50281; HT1080 RFP-PRO-GFP cells, GFP/RFP ratio fluorescence, overnight; percent of plate control window, DMSO zero; GFP/RFP ratio change, % at 20 µM; 0.061% of 360,000 active;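 active = GFP/RFP ratio change of at least 30% with cell ATP level not reduced by more than half and red fluorescence within 50% of control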
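Assay system: HT1080 RFP-PRO-GFP cells. Benchmarks: DMSO vehicle wells and RFP-L50D-GFP reporter cell wells. Times: overnight cell settling, then overnight compound exposure, 37 °C, 5% CO2. Compound: 20 µM single dose, 1% DMSO. Read-out basis: GFP/RFP fluorescence ratio.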
ADAM17 inh = ADAM17 inhibition, QFRET primary screen; P78536; recombinant ADAM17, EDANS/DABCYL FRET peptide cleavage; inhibition, % at 6.95 µM; 0.83% of 370,000 active; AID 720648;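 active = inhibition above the mean of compounds lying between control limits plus 3 SD, set per campaign, cut at about 8.5% in these data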;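 note: 0% = DMSO-only wells as the low control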
DDE Tn7 FP inh = disrupts Tn7 cyclic peptide binding to fibrin D-Dimer-E complex | 0.13% of 370,000 active | AID 720508 | inhibition, % at 8.3 µM | P02675 | FP displacement of FITC-Tn7 peptide from fibrin DD(E); 0% = median of compound wells per plate;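 active = inhibition above the mean of compounds falling within the control limits plus 3 SD of them, cut at about 14% in these data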;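 note: 0% = plate median of compound wells and 100% = 10 µM Aha-Tn7 peptide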
Target sequence (P02675 whole entry, looked up): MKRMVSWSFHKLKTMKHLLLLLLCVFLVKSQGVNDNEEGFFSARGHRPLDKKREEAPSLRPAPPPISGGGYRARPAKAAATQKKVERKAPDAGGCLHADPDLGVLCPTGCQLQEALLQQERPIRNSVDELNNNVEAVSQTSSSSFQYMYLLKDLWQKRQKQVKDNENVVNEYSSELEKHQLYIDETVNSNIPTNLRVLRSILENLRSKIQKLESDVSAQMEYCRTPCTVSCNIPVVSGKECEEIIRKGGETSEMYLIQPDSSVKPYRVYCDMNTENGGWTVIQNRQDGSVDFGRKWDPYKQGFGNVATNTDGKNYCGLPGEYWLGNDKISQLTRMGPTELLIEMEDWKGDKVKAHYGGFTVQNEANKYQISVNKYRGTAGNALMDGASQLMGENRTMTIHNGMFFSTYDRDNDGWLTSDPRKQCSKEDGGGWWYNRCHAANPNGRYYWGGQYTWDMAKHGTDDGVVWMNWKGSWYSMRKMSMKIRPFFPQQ
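Measure: % inhibition scaled between sample-field median and high-control FP; Test system: human fibrin DD(E); Quantity: 2 µM final DD(E) protein; Doses: one dose, 8.3 µM nominal; Schedule: compound with protein 10 min, then 3 h after probe, room temperature; Detection: fluorescence polarization; Medium: Tris buffer with calcium and detergent, pH 7.8.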
ADAM10 inh = inhibits human ADAM10; O14672; recombinant ADAM10, EDANS/DABCYL FRET peptide cleavage, 3 h; inhibition, % at 7 µM; 0.62% of 370,000 active;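 active = inhibition above a per-campaign cutoff equal to the mean of compounds falling between control-based bounds plus 3 SD, cut at about 20% in these data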;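 note: 0% = DMSO wells while the 100% control is not disclosed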
DDE Tn6 FP inh = DD(E)-Tn6 binding inhibition, primary FP screen | P02675 | Fibrin DD(E) TRITC-Tn6 fluorescence polarization displacement | inhibition, % at 8.3 µM | 0.21% of 370,000 active | AID 720509;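 active = inhibition above a per-campaign cutoff: mean of compounds within control limits plus 3 SD, cut at about 15% in these data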;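 note: 0% = median of all compound wells on the plate and 100% = blocking peptide control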
DDE Tn6 FP ctr = DD(E)-Tn6 binding inhibition, counter-screen | 2% of 680 active | inhibition, % at 8.3 µM | Fibrin DD(E), TRITC-Tn6 fluorescence polarization displacement; 0% = median of compound wells, not DMSO | shares compounds with DDE Tn6 FP inh;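 active = inhibition above the mean of test compounds lying between the control limits plus 3 SD of those, cut at about 14% in these data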;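 note: 0% = median of compound wells and 100% = wells with Aha-Tn7 blocking peptide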
DDE Tn6 confirm = DD(E)-Tn6 binding inhibition, FP confirmation. shares compounds with DDE Tn6 FP inh. FP displacement of TRITC-Tn6 peptide from DD(E); 0% = per-plate median of test wells. inhibition, % at 8.3 µM. 10% of 680 active. AID 720631;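 active = inhibition above the mean of compounds lying within the control limits plus 3 SD, cut at about 16% in these data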;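 note: 100% = high control wells holding a competing inhibitor peptide at 10 µM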
An asterisk follows results filed as active; i = inactive; . = no result shown.

SMILES | MT1-MMP act inh | ADAM17 inh | DDE Tn7 FP inh | ADAM10 inh | DDE Tn6 FP inh | DDE Tn6 FP ctr | DDE Tn6 confirm
COc1cccc(C(=O)NCc2ccc3c(c2)cc(C)n3C)c1 | 31 | 5 | 1 | 0 | 22* | -3 | -6
COc1ccc(CNCC#Cc2ccc(C(F)(F)F)cc2)c(OC)c1 | . | -5 | 2 | -5 | -2 | . | .
C=CCn1c(COc2ccccc2)nnc1SCC(=O)c1ccc(-c2ccccc2)cc1 | . | 5 | 3 | -4 | 3 | . | .
Cc1ccc(CSc2ncn(-c3ccccc3)n2)cc1 | 10 | 3 | 1 | 12 | 16* | 4 | -2
CC(COc1ccccc1C#N)CN1CCC(C(O)(c2ccccc2)c2ccccc2)CC1 (configuration not stated) | . | 2 | 8 | 4 | 16* | 1 | 2
O=C(NCC(c1ccccc1)c1ccccc1)[C@H](Cc1c[nH]c2ccccc12)NC1(C(=O)NC2CCCCC2)CCN(Cc2ccccc2)CC1 | . | 5 | 1 | 17 | 4 | . | .
N#CCCCSc1nnc(Cc2ccc3c(c2)OCO3)o1 | 2 | 1 | -5 | 1 | 18* | 4 | -5
Cn1cccc1C(=O)NC(=O)COC(=O)CCNS(=O)(=O)c1ccc(Cl)cc1 | 2 | -1 | 3 | -4 | 16* | 4 | -5
c1ccc(-c2ccc(C3CCCN3)cc2)cc1 (configuration not stated) | 2 | 0 | 3 | -8 | 16* | 0 | -2
CCN(CC)C(=O)CSc1nnc(-c2cccs2)o1 | . | 0 | -4 | -3 | 2 | . | .
CCOc1ccc(C(=O)CSc2nnc3ccccn23)cc1 | -1 | -2 | -2 | -5 | 3 | . | .
Cc1ccc(CNC(=O)c2ccc(Cn3nc(C)cc3C)o2)cc1 | 4 | -3 | -6 | -5 | -7 | . | .
COc1ccc(NS(=O)(=O)c2ccc3nc(COc4ccc5ccccc5c4)[nH]c3c2)cc1 | 2 | 8 | 4 | 18 | 54* | -1 | -10
Fc1ccc(CN2CCN(c3ncc(Cc4ccccc4)cn3)CC2)c(Cl)c1 | . | 0 | 1 | -2 | 7 | . | .
CCCC1CCC2(CCCN2CCOC(=S)Nc2ccccc2Br)CC1 (configuration not stated) | . | -5 | -1 | -5 | -4 | . | .
Cn1c(=O)cc2c3c(c(N4CCCCC4)ccc31)C(=O)c1ccccc1-2 | 26 | -2 | 5 | 1 | 59* | 2 | 23*
CC(C)CN(CC(C)C)C(=O)c1cn(C(C)c2ccccc2)nn1 (configuration not stated) | . | -2 | 5 | -6 | 9 | . | .
C[C@H]1[C@H](N(Cc2cccs2)Cc2cccs2)CC[C@@]23CCCN2C(=O)CCC[C@@H]13 | . | 0 | 0 | 2 | -1 | . | .
C/C(=N\OC(=O)NC(C)C)c1sc(-c2ccc(Cl)cc2)nc1C | 3 | -3 | -5 | -6 | 3 | . | .
COc1ccccc1CCC(=O)Nc1ncc(C)s1 | -3 | 2 | 3 | -3 | 15* | -1 | -5
c1ccc(Nc2ccccc2Nc2ccccn2)nc1 | 0 | -5 | 10 | -12 | 16* | -3 | -5
CCc1cc(=O)oc2c3c(cc(OCC(=O)NCCCn4ccnc4)c12)OC(C)(C)CC3 | -2 | i | 3 | i | 15* | -1 | -2
O=C(CSc1ccc(-c2nc3ccccc3[nH]2)cn1)Nc1ccc(S(=O)(=O)N2CCCC2)cc1 | 7 | -8 | 2 | -32 | 59* | -5 | -3
CC(C)Cn1c2c(c(O)c(C(=O)Nc3ccc(F)cc3)c1=O)CCCC2 | -3 | -2 | -3 | -6 | 16* | 1 | -3
COc1ccc(NC(=O)Nc2ccc3c(c2)C(=O)N([C@H](C)CO)C[C@H](C)[C@@H](CN(C)S(=O)(=O)c2ccc(OC)cc2)O3)cc1 | -3 | 3 | 10 | 9 | 3 | . | .
CC(=O)Nc1ccc(/C=C/c2ccc3cccc([N+](=O)[O-])c3n2)cc1 | -5 | 2 | 8 | 12 | 18* | 6 | 7
